This excerpt belongs to a sample that is enriched for hits.
T cruzi inh: T. cruzi replication inhibition. AID 1885. T. cruzi beta-gal in NIH3T3, luminescence, 90 h. 300,000 compounds, 1.4% hits. inhibition, % (concentration not given with the values);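 active = mean inhibition across valid replicates above about 55%, limit read from the data; inconclusive = mean below that limit but half or more replicates reach it; inactive = mean below it, under half of replicates reach it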;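 note: signal also drops with host cell toxicity which is not excluded here; 0% = plate median of DMSO wells and 100% = zero luminescence signal; higher percent means less beta-gal luminescence so fewer parasites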
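Test system: β-gal T. cruzi (Tulahuen C4) inside NIH/3T3 cells / Quantity: 5,000 cells/well / Measured by: luminescence from GalScreen with 0.05% NP40, read after 60 min / Medium: DMEM plus 2% FBS / Measure: parasite load inhibition, % / Reagent: Tulahuen C4 trypomastigotes, 5000/well / Schedule: co-culture of at least 90 h after 3 h attachment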
HSF1 inh: HSF1 inhibition; AID 2098; activity change, negative = inhibition, % at 7.5 µM (by protocol); NIH3T3-HGL HSE-luciferase, MG132-induced, luminescence 8 h; active compounds read low; 300,000 compounds, 0.77% hits;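 active = more than half of replicate wells show activity change below -50%, luminescence cut by over half; inconclusive = some wells, but at most half, below -50%; inactive = no replicate well below -50%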;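 note: luciferase reports HSF-1 transcriptional activity via heat shock element; 0% = median of DMSO wells and -100% = zero luminescence signal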
Hsp70 act: transcriptional activators of Hsp70 | activation, % at 10 µM | 200,000 compounds, 0.04% hits | HeLa Hsp70 promoter luciferase reporter, luminescence; scaled: vehicle 0, proteasome-inhibitor control 100%;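 active = activation above the mean across all tested compounds plus 3 SD, cutoff set per campaign, cut at about 5.5% in these data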;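 note: 100% = MG132 at 30 µM as the positive control and 0% = DMSO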
Lmaj promast: Leishmania major promastigote growth inhibition. Leishmania major promastigotes, resazurin fluorescence viability. inhibition, % at 10 µM. 200,000 compounds, 9% hits. AID 1063; in the data active = inhibition above about 50%;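 note: promastigotes grown with compound for 44 hours at 28 °C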
HSF-1 act: increases HSF-1 driven luciferase reporter signal | 300,000 compounds, 1.7% hits | activation, % at 9 µM | NIH3T3-HGL HSF-1 luciferase reporter, MG132, 8 h; 100% = twice DMSO control signal;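 active = mean replicate activation of at least 50% with a set share of replicates each reaching 50%; inconclusive = only one of those two conditions met; inactive = mean below 50% and too few replicates reaching it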;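 note: 0% = median of the neutral control wells and 100% = twice that signal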
Starred values were filed as active, the others as inactive; ? = inconclusive; · = no result shown.

SMILES	T cruzi inh	HSF1 inh	Hsp70 act	Lmaj promast	HSF-1 act
O=C1C2C3C=CC(C4CC34)C2C(=O)N1Cc1ccco1 (stereo not given)	0	-9	0	-4	-2
COc1cc(OC)c(-c2nn3c(C4CCCCC4)nnc3s2)cc1OC	23	2	0	56*	-6
CCn1c2ccccc2c2cc(NC(=O)CSc3nnc(-c4ccccc4)o3)ccc21	3	-1	0	85*	18
Cc1ccccc1CN(C)C(C)C(=O)Nc1ccccc1F (stereo not given)	6	-9	0	5	22
Cc1ccc(C2C(C#N)=C(N)Oc3cc(C)oc(=O)c32)o1 (stereo not given)	6	-1	0	100*	-3
CCOc1ccc(NC(=O)NC2CCCc3ccccc32)cc1 (stereo not given)	11	7	·	·	15
CCOC(=O)C1CCN(CC(O)COCc2ccccc2)CC1 (stereo not given)	-21	-7	·	·	-4
CCN(CC)CCCNc1oc(-c2cccc(Cl)c2)nc1C#N	49	-3	0	101*	-8
COc1ccc(NC(=O)N2CCCCC2c2cccnc2)cc1 (stereo not given)	66*	-12	0	85*	-20
COc1ccccc1NS(=O)(=O)c1ccc(N/N=C/c2ccccc2OCC(=O)O)c([N+](=O)[O-])c1	11	2	0	-1	12
COc1cccc(C(=O)Nc2cccc(C(=O)NCC(C)C)c2)c1	-1	0	0	64*	-4
COc1cccc(-n2c(SCC(=O)N3c4ccccc4CC3C)nnc2-c2ccco2)c1 (stereo not given)	·	·	0	53*	·
Cc1ccc(/C=N/NC(=O)c2cccc(S(=O)(=O)Nc3ccccc3Cl)c2)o1	-5	9	0	33	66*
COc1cccc(C2C(C(=O)c3cc4ccccc4o3)=C(O)C(=O)N2CCN(C)C)c1OC (stereo not given)	3	1	-1	-19	-1
COCCNc1nc(-c2cc(C)c(C)cc2C)cs1	-6	0	0	4	13
CCOC(=O)C1=C(C)N=c2s/c(=C3/C(=O)Nc4ccccc43)c(=O)n2C1c1ccc(C)cc1 (stereo not given)	50	0	0	54*	3
CCOC(=O)c1sc2ncn(C(CC)C(=O)OCC)c(=O)c2c1C (stereo not given)	-7	2	0	99*	-3
COc1ccccc1NC(=O)C1=C(C)NC2=C(C(=O)CC(c3ccc(OC)c(OC)c3)C2)C1c1coc2ccccc2c1=O (stereo not given)	37	30	0	17	67*
COCCOC(=O)c1c(NC(=O)CSc2cccc[n+]2[O-])sc(C(N)=O)c1C	-20	34	0	-2	72*
CCOC(=O)C1C(=O)C=C(c2ccc(C)cc2)CC1c1cccc([N+](=O)[O-])c1 (stereo not given)	16	12	0	10	12
COc1ccc(CCn2c(-c3cc([N+](=O)[O-])cc([N+](=O)[O-])c3)nc3nc4ccccc4nc32)cc1OC	62*	2	0	80*	-6
COc1ccc(-c2nc(-c3ccccc3)c(-c3cc([N+](=O)[O-])ccc3C)[nH]2)cc1O	-7	9	0	32	17
Cc1ccc(C)c2[nH]c(=O)c(CCNC(=O)Cc3cccs3)cc12	-1	8	0	-3	11
Cc1cccnc1Nc1nc(-c2ccc(O)c(O)c2)cs1	-13	-3	0	58*	19
COc1ccc(CCNC(=S)NCc2cccs2)cc1OC	0	3	0	1	11
SMILES	T cruzi inh	HSF1 inh	Hsp70 act	Lmaj promast	HSF-1 act
O=C(NCC1CCCN(Cc2ccc3nonc3c2)C1)c1ccc(F)cc1 (stereo not given)	43	-15	0	90*	-38
Cc1nnc2sc(-c3cccc(NC(=O)c4ccc(-c5cccc(Cl)c5)o4)c3)nn12	·	·	0	98*	·
Cc1ccc(N(CC(=O)Nc2ccc(S(=O)(=O)N3CCOCC3)cc2)S(C)(=O)=O)cc1C	10	-5	-1	7	5
Cc1sc2ncnc(N3CCCC(C)C3)c2c1C (stereo not given)	3	-8	0	-10	-3
Cn1cc(CN2CCCC(C(=O)c3nccn3C)C2)c(-c2cccc(Cl)c2)n1 (stereo not given)	-1	-2	0	5	0
COc1cccc(C(=O)C2CCCN(Cc3cccc(-n4cccn4)c3)C2)c1 (stereo not given)	46	-4	·	·	3
CCC(C)NCCOc1ccccc1C (stereo not given)	6	1	0	18	1
COc1cccc(CCNC(=O)c2cc(COc3c(F)cccc3F)on2)c1	-12	-1	·	·	1
CCC(=O)OCCNc1cc(SCCC(=O)OC)c2nonc2c1[N+](=O)[O-]	5	6	0	14	17
CN(c1ccccc1)S(=O)(=O)c1ccc(C(=O)N2CCCC(C(F)(F)F)C2)cc1 (stereo not given)	9	2	·	·	6
CCOC(=O)C1CCCN(S(=O)(=O)c2ccc(Cl)nc2)C1 (stereo not given)	0	-2	·	·	-2

Screens deposited in PubChem by several laboratories.
